Measurements from ChEMBL document CHEMBL1287642, “Synthesis, antiviral activity and cytotoxicity evaluation of Schiff bases of some 2-phenyl quinazoline-4(3)H-ones” (Eur J Med Chem, 2010).
In brackets after ≈: the same amount, converted by molar mass.

Assays:
Felid alphaherpesvirus 1 = assay: Antiviral activity against Feline herpes virus infected in cat CRFK cells assessed as protection against virus-induced cytopathogenicity after 2 days by MTS assay; type: functional, organism-based; conditions: Felid alphaherpesvirus 1, CRFK, 48 h
[1] = Cytotoxicity against cat CRFK cells by MTS assay; type: cell-based, Felis catus
Method in brief: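 In uninfected CRFK cells, the 50% cytotoxic concentration was derived from cell viability measured by the colorimetric formazan-based MTS assay.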

[2] = tested on: Feline infectious peritonitis virus; assay: Antiviral activity against Feline coronavirus FIPV infected in cat CRFK cells assessed as protection against virus-induced cytopathogenicity after 2 days by MTS assay; type: functional, cell-based; conditions: Alphacoronavirus 1, CRFK, 48 h
Influenza B virus [3] = assay: Antiviral activity against influenza B virus infected in MDCK cells assessed as cell viability at 100 ug/ml after 2 days by MTS assay; type: functional, organism-based
[4] = Cytotoxicity against human HEL cells assessed as minimum concentration required to cause microscopically detectable alteration after 2 days; type: cell-based; conditions: read-out: Activity
Influenza A virus [5] = assay: Antiviral activity against Influenza A virus H3N2 infected in MDCK cells assessed as cell viability at 100 ug/ml after 2 days by MTS assay; type: functional, organism-based
MDCK = assay: Cytotoxicity against MDCK cells by MTS assay; type: cell-based, Canis lupus familiaris; conditions: dog, mdck
Method in brief: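 In Madin Darby canine kidney cells, the 50% cytotoxic concentration was derived from cell viability measured by the colorimetric formazan-based MTS assay.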

[6] = Cytotoxicity against MDCK cells assessed as minimum concentration required to cause microscopically detectable alteration after 2 days; type: cell-based, Canis lupus familiaris; conditions: dog, read-out: Activity
[7] = tested on: Mammalian orthoreovirus 1; assay: Antiviral activity against Reovirus-1 infected in african green monkey Vero cells assessed as protection against virus-induced cytopathogenicity after 2 days; type: functional, organism-based; conditions: Mammalian orthoreovirus 1, Vero, 48 h
Human respirovirus 3 = assay: Antiviral activity against Para influenza-3 virus infected in african green monkey Vero cells assessed as protection against virus-induced cytopathogenicity after 2 days; type: functional, organism-based; conditions: Human respirovirus 3, Vero, 48 h
Influenza A virus [8] = assay: Antiviral activity against influenza A virus H1N1 infected in MDCK cells assessed as protection against virus-induced cytopathogenicity at 100 ug/ml after 2 days; type: functional, organism-based
Method in brief: (§1)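 Infected MDCK cells were treated. […] N.A. means not active at the highest concentration tested or at a subtoxic concentration.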

Influenza A virus [9] = assay: Antiviral activity against influenza A virus H1N1 infected in MDCK cells assessed as cell viability at 100 ug/ml after 2 days by MTS assay; type: functional, organism-based
Human alphaherpesvirus 1 [10] = assay: Antiviral activity against acyclovir-resistant TK deficient Herpes simplex virus-1 KOS infected in human HEL cells assessed as protection against virus-induced cytopathogenicity after 2 days; type: functional, organism-based; conditions: Human alphaherpesvirus 1, KOS, 48 h
Coxsackievirus B4 [11] = assay: Antiviral activity against Coxsackie virus B4 infected in african green monkey Vero cells assessed as protection against virus-induced cytopathogenicity after 2 days; type: functional, organism-based; conditions: Enterovirus B, 48 h
Influenza A virus [12] = assay: Antiviral activity against Influenza A virus H3N2 infected in MDCK cells assessed as protection against virus-induced cytopathogenicity at 100 ug/ml after 2 days; type: functional, organism-based; method in brief: as §1
Influenza B virus [13] = assay: Antiviral activity against influenza B virus infected in MDCK cells assessed as protection against virus-induced cytopathogenicity at 100 ug/ml after 2 days; type: functional, organism-based; method in brief: as §1
Punta Toro virus = assay: Antiviral activity against Punta Toro virus infected in african green monkey Vero cells assessed as protection against virus-induced cytopathogenicity after 2 days; type: functional, organism-based; conditions: 48 h
[14] = Cytotoxicity against human HeLa cells assessed as minimum concentration required to cause microscopically detectable alteration after 2 days; type: cell-based; conditions: read-out: Activity
Sindbis virus = assay: Antiviral activity against Sindbis virus infected in african green monkey Vero cells assessed as protection against virus-induced cytopathogenicity after 2 days; type: functional, organism-based; conditions: 48 h
Human alphaherpesvirus 1 [15] = assay: Antiviral activity against Herpes simplex virus-1 KOS infected in human HEL cells assessed as protection against virus-induced cytopathogenicity after 2 days; type: functional, organism-based; conditions: Human alphaherpesvirus 1, KOS, 48 h
[16] = tested on: Vesicular stomatitis virus; assay: Antiviral activity against Vesicular stomatitis virus infected in human HEL cells assessed as protection against virus-induced cytopathogenicity after 2 days; type: functional, organism-based; conditions: 48 h
Human alphaherpesvirus 2 = assay: Antiviral activity against Herpes simplex virus-2 G infected in human HEL cells assessed as protection against virus-induced cytopathogenicity after 2 days; type: functional, organism-based; conditions: Human alphaherpesvirus 2, strain G, 48 h
Coxsackievirus B4 [17] = assay: Antiviral activity against Coxsackie virus B4 infected in human HeLa cells assessed as protection against virus-induced cytopathogenicity after 2 days; type: functional, organism-based; conditions: Enterovirus B, 48 h
[18] = tested on: Respiratory syncytial virus; assay: Antiviral activity against Respiratory syncytial virus infected in human HeLa cells assessed as protection against virus-induced cytopathogenicity after 2 days; type: functional, organism-based; conditions: 48 h
[19] = Cytotoxicity against african green monkey Vero cells assessed as minimum concentration required to cause microscopically detectable alteration after 2 days; type: cell-based; conditions: chlorocebus sabaeus, read-out: Activity
[20] = tested on: Vesicular stomatitis virus; assay: Antiviral activity against Vesicular stomatitis virus infected in human HeLa cells assessed as protection against virus-induced cytopathogenicity after 2 days; type: functional, organism-based; conditions: 48 h

Structure (SMILES)	EC50 (Felid alphaherpesvirus 1) [µg/mL]	EC50 [2] [µg/mL]	EC50 (Influenza B virus [3])	MCC at 48 h [4] [µg/mL]	EC50 (Influenza A virus [5])	MCC at 48 h [6] [µg/mL]	EC50 [7] [µg/mL]	EC50 (Human respirovirus 3) [µg/mL]	EC50 (Human alphaherpesvirus 1 [10]) [µg/mL]	EC50 (Coxsackievirus B4 [11]) [µg/mL]	EC50 (Punta Toro virus) [µg/mL]	MCC at 48 h [14] [µg/mL]	EC50 (Sindbis virus) [µg/mL]	EC50 (Human alphaherpesvirus 1 [15]) [µg/mL]	EC50 [16] [µg/mL]	EC50 (Human alphaherpesvirus 2) [µg/mL]	EC50 (Coxsackievirus B4 [17]) [µg/mL]	EC50 [18] [µg/mL]	MCC at 48 h [19] [µg/mL]	EC50 [20] [µg/mL]	also measured
N=C(N)NCCC[C@H](N)C(=O)O [ARGININE]	1.6 (≈ 9.18 µM)	2.6 (≈ 14.9 µM)	–	–	–	–	–	–	–	–	–	–	–	–	–	–	–	–	–	–	CC50 ([1]; CRFK cells, read-out: CC50): > 100 µg/mL
CC(=O)N[C@H]1[C@H](OOP(=O)(O)OP(=O)(O)OC[C@H]2O[C@@H](n3ccc(=O)[nH]c3=O)[C@H](O)[C@@H]2O)O[C@H](CO)[C@@H](O)[C@@H]1O[C@](C)(OP(=O)(O)O)C(=O)O	53.1 (≈ 67.1 µM)	11.7 (≈ 14.8 µM)	–	–	–	–	–	–	–	–	–	–	–	–	–	–	–	–	–	–	CC50 ([1]; CRFK cells, read-out: CC50): > 100 µg/mL
COc1ccc(/C=N/n2c(-c3ccccc3)nc3ccccc3c2=O)cc1O	> 20	> 20	Not Active	100	Not Active	20	> 20	> 20	> 20	> 20	> 20	20	> 20	> 20	> 20	> 20	> 4	> 4	100	> 4	CC50 (MDCK): 47.4 µg/mL (≈ 128 µM); EC50 (Influenza A virus [8]): Not Active; EC50 (Influenza A virus [9]): Not Active; EC50 (Influenza A virus [12]): Not Active; EC50 (Influenza B virus [13]): Not Active; CC50 ([1]; crfk): 42.7 µg/mL (≈ 115 µM)
O=c1c2ccccc2nc(-c2ccccc2)n1/N=C/c1ccc(O)cc1	> 20	> 20	Not Active	100	Not Active	20	> 20	> 20	> 20	> 20	> 20	100	> 20	> 20	> 20	> 20	> 20	> 20	100	> 20	CC50 (MDCK): 10.2 µg/mL (≈ 29.9 µM); EC50 (Influenza A virus [8]): Not Active; EC50 (Influenza A virus [9]): Not Active; EC50 (Influenza A virus [12]): Not Active; EC50 (Influenza B virus [13]): Not Active; CC50 ([1]; crfk): 59.5 µg/mL (≈ 174 µM)
O=c1[nH]c(=O)n([C@H]2C[C@H](O)[C@@H](CO)O2)cc1/C=C/Br [BRIVUDINE]	–	–	–	> 250	–	–	–	–	–	–	–	–	–	–	> 250	50 (≈ 150 µM)	–	–	–	–	–
NC(=O)c1ncn([C@@H]2O[C@H](CO)[C@@H](O)[C@H]2O)n1 [RIBAVIRIN]	–	–	–	> 250	–	> 100	> 250	–	> 250	> 250	–	> 250	> 250	> 250	–	> 250	–	22 (≈ 90.1 µM)	> 250	22 (≈ 90.1 µM)	–
C/C(=N\n1c(-c2ccccc2)nc2ccccc2c1=O)c1ccc(O)cc1	> 100	> 100	Not Active	> 100	Not Active	> 100	> 100	> 100	> 100	> 100	> 100	> 100	> 100	> 100	> 100	> 100	> 100	> 100	100	> 100	CC50 (MDCK): > 100 µg/mL; EC50 (Influenza A virus [8]): Not Active; EC50 (Influenza A virus [9]): Not Active; EC50 (Influenza A virus [12]): Not Active; EC50 (Influenza B virus [13]): Not Active; CC50 ([1]; crfk): > 100 µg/mL
Nc1ncnc2c1ncn2C[C@H](O)CO [(S)-DHPA]	–	–	–	–	–	–	> 250	> 250	–	> 250	> 250	> 250	> 250	–	–	–	> 250	> 250	> 250	> 250	–
